Test results: ChEMBL document CHEMBL1154537, “Synthesis and evaluation of pyrido-thieno-pyrimidines as potent and selective Cdc7 kinase inhibitors” (Bioorg Med Chem Lett, 2009)
One block for each molecule: values may come before it. Active and inactive are the calls of the source. The calls are words filed in the database; no cut-off is given here.

What was measured:
[1] = Permeability in human Caco-2 cells; assay type: ADME, cell-based; conditions: read-out: permeability
[2] = molecular target: T1, CDC7/DBF4 (Cell division cycle 7-related protein kinase/Activator of S phase kinase) (Homo sapiens, UniProt O00311); assay: Inhibition of human recombinant Cdc7/Dbf4 by IMAP assay; assay type: protein-complex assay
[3] = molecular target: T1, CDC7/DBF4 (Cell division cycle 7-related protein kinase/Activator of S phase kinase); assay: Inhibition of human recombinant Cdc7/Dbf4 by HTRF assay
[4] = Solubility at pH 6.5; assay type: physicochemical; conditions: buffer
[5] = molecular target: Mitogen-activated protein kinase 1 (Homo sapiens, UniProt P28482); assay: Inhibition of human ERK2 by IMAP assay
[6] = Inhibition of human PKA by IMAP assay
[7] = molecular target: T2, Serine/threonine-protein kinase Sgk1 (Homo sapiens, UniProt O00141); assay: Inhibition of human SGK by IMAP assay
T2 sequence (O00141 whole entry): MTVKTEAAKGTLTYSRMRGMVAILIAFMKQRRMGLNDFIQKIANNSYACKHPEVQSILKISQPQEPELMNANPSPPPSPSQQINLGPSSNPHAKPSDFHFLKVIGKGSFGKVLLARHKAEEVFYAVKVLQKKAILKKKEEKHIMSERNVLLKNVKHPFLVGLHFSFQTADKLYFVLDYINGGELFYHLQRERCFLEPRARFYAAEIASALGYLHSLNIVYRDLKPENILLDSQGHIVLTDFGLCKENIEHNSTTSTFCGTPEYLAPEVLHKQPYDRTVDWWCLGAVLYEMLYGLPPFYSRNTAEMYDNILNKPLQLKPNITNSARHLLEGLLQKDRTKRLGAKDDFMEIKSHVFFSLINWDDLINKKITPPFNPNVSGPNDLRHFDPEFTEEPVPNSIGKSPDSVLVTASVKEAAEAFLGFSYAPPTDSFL

[8] = molecular target: Protein kinase C alpha type (Homo sapiens, UniProt P17252); assay: Inhibition of human PKCalpha by IMAP assay
[9] = molecular target: T3, Ephrin type-B receptor 3 (Homo sapiens, UniProt P54753); assay: Inhibition of human EphB3 by IMAP assay
T3 sequence (P54753 whole entry): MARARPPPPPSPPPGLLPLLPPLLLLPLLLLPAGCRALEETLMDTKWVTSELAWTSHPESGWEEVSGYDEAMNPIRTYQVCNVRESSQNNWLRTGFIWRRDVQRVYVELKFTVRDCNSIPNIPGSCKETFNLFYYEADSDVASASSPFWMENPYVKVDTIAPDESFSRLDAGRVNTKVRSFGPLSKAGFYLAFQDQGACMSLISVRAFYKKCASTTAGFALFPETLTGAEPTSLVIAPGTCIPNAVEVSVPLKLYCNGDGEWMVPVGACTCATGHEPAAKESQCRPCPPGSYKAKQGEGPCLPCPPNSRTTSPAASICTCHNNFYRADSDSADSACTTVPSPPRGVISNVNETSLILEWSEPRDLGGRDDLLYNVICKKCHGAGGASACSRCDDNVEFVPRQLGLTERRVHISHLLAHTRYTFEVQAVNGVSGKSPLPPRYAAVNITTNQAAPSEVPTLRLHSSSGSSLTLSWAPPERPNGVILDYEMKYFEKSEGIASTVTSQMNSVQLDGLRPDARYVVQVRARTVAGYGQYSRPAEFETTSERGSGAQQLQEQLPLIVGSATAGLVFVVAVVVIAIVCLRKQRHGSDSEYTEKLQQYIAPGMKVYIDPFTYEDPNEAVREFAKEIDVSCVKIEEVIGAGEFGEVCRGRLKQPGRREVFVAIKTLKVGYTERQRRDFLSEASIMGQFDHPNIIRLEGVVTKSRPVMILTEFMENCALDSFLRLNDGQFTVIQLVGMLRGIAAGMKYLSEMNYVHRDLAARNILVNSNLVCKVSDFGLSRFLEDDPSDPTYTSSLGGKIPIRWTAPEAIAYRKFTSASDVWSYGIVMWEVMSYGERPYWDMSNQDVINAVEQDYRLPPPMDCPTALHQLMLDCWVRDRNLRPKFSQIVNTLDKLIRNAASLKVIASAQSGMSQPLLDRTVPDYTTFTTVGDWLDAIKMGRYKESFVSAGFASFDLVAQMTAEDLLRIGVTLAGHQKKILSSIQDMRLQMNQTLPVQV

[10] = system: HCT-116; assay: Cytotoxicity against human HCT116 cells MTT assay; assay type: functional, cell-based
Method in brief: (§1)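 MTT viability assay on human colon cancer cell lines exposed in vitro across a compound concentration range. IC50 was taken from the dose-response.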

[11] = molecular target: Cyclin-dependent kinase 1/cyclin B1 (Homo sapiens, UniProt P06493); assay: Inhibition of human CDK1/Cyclin B by IMAP assay; assay type: protein-complex assay
[12] = system: RKO; assay: Cytotoxicity against human RKO cells MTT assay; assay type: functional, cell-based; method in brief: as §1
[13] = molecular target: Protein kinase C delta type (Homo sapiens, UniProt Q05655); assay: Inhibition of human PKCdelta by IMAP assay
[14] = molecular target: Cyclin-dependent kinase 2 (Homo sapiens, UniProt P24941); assay: Inhibition of human CDK2/Cyclin E by IMAP assay
[15] = system: SW480; assay: Cytotoxicity against human SW480 cells MTT assay; assay type: functional, cell-based; method in brief: as §1
[16] = molecular target: RAC-alpha serine/threonine-protein kinase (Homo sapiens, UniProt P31749); assay: Inhibition of human AKT by IMAP assay
[17] = molecular target: CDC7/DBF4 (Cell division cycle 7-related protein kinase/Activator of S phase kinase) (Homo sapiens) (UniProt Q9UBU7+O00311); assay: Inhibition of Cdc7/Dbf4-mediated MCM2 phosphorylation in human HCT116 cells assessed as decrease in faster migration of protein at 20 uM after 18 hrs by Western blot analysis; assay type: cell-based; conditions: HCT-116
Method in brief: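 HCT116 cells were arrested with 100 nM nocodazole for 16 h and mitotic cells were collected by shake-off and washed. The resulting G1 cells were incubated with 20 µM compound or DMSO for 18 h. MCM2 and phospho-MCM2 were read by Western blot.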

[18] = Inhibition of human CDK4/Cyclin D by IMAP assay
[19] = molecular target: Tyrosine-protein kinase Fyn (Homo sapiens, UniProt P06241); assay: Inhibition of human Fyn by IMAP assay
Tyrosine-protein kinase Fyn, sequence (P06241 whole entry): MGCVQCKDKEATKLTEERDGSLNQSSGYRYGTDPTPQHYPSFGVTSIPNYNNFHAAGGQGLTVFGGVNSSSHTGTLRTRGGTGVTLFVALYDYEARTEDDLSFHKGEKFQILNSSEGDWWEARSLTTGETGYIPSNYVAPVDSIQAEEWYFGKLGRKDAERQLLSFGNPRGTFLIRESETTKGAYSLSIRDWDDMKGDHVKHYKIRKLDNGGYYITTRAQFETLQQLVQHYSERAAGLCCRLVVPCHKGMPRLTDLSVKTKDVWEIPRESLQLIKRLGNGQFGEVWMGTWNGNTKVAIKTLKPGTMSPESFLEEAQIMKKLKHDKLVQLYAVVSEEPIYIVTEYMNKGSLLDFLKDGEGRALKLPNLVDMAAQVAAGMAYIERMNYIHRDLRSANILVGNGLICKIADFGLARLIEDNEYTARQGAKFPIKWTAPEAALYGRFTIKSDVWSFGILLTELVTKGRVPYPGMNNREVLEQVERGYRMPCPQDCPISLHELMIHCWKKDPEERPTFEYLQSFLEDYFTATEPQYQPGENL

T1 sequence (Q9UBU7 whole entry): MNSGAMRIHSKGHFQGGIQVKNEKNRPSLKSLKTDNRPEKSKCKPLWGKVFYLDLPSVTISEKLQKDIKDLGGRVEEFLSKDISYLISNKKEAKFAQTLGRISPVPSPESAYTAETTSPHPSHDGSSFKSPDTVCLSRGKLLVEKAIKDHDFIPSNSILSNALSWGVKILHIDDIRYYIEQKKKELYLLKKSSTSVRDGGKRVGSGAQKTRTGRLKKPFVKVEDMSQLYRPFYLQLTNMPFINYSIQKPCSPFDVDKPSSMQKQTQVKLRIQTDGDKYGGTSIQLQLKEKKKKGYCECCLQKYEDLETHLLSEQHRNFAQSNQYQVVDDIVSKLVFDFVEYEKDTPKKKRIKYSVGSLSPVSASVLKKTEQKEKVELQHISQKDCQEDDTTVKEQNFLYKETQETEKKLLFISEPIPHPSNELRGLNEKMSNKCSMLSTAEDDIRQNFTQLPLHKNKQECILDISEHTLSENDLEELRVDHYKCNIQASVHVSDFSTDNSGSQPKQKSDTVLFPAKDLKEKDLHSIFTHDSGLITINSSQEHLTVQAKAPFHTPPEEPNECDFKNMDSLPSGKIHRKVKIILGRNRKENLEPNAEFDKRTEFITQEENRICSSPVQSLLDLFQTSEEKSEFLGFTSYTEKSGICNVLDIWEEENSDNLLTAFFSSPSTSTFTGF
T1 sequence (O00311 whole entry): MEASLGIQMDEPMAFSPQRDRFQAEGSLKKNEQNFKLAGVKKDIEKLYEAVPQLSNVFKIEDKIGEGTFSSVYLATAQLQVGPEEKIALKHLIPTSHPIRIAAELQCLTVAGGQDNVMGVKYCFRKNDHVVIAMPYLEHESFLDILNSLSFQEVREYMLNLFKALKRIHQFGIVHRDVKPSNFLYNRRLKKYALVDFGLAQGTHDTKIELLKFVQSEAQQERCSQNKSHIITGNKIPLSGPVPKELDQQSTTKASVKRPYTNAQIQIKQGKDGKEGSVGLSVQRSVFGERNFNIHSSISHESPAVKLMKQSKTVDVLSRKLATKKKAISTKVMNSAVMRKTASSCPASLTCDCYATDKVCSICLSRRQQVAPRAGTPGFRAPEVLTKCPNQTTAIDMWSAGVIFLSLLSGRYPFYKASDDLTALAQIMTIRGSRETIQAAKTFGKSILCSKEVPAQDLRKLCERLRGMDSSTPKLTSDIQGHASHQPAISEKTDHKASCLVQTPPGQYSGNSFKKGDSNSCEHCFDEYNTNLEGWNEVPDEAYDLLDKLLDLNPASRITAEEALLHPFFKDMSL
CDC7/DBF4 (Cell division cycle 7-related protein kinase/Activator of S phase kinase) (Homo sapiens), sequence (O00311 whole entry, looked up): as the sequence (O00311 whole entry) above
CDC7/DBF4 (Cell division cycle 7-related protein kinase/Activator of S phase kinase) (Homo sapiens), sequence (Q9UBU7 whole entry, looked up): as the sequence (Q9UBU7 whole entry) above
Mitogen-activated protein kinase 1, sequence (P28482 whole entry): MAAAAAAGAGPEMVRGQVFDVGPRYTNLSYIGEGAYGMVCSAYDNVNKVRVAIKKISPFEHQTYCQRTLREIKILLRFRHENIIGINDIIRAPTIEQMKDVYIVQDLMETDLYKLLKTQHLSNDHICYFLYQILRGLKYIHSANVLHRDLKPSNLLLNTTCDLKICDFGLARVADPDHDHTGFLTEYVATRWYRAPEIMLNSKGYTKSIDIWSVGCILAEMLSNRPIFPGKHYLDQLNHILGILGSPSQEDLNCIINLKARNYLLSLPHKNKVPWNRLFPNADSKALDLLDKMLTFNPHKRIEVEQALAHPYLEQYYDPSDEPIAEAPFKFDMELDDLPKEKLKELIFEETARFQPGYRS
Protein kinase C delta type, sequence (Q05655 whole entry): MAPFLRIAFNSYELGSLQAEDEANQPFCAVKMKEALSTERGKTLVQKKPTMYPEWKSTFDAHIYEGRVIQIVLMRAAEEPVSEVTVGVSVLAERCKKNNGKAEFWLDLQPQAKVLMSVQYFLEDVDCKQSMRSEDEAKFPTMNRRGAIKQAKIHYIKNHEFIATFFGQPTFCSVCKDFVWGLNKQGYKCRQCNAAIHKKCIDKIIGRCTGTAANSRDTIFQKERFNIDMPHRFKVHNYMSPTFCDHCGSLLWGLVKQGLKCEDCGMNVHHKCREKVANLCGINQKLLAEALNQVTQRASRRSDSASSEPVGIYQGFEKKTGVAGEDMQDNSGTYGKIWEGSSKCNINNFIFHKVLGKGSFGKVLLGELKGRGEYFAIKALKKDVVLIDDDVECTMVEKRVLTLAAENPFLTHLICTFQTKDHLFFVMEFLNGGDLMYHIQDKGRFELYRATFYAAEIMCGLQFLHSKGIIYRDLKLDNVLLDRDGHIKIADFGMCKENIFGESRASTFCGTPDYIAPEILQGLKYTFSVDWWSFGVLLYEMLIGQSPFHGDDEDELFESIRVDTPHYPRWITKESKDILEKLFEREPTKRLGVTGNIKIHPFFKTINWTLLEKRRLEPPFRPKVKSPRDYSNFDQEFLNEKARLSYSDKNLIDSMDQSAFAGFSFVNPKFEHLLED
RAC-alpha serine/threonine-protein kinase, sequence (P31749 whole entry): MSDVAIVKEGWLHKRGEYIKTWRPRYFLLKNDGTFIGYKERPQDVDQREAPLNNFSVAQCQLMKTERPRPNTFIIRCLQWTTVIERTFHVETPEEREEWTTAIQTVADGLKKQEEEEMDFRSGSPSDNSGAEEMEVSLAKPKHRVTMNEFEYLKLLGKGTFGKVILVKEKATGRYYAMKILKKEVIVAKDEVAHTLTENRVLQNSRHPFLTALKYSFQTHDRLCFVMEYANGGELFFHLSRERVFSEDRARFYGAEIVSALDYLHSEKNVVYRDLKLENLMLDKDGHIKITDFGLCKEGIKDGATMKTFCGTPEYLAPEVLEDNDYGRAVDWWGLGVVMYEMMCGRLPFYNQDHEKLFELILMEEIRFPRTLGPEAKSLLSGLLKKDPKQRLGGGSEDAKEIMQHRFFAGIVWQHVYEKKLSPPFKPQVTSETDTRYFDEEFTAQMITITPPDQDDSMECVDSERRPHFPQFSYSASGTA
Cyclin-dependent kinase 1/cyclin B1, sequence (P06493 whole entry): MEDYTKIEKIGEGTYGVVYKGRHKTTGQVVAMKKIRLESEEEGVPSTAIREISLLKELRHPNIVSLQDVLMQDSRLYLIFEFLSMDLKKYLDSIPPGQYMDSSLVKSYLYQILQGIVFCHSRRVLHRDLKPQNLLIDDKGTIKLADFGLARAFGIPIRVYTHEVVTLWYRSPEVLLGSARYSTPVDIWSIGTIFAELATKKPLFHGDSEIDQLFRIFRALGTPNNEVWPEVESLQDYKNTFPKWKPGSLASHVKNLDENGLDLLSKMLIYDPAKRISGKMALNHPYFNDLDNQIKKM
Cyclin-dependent kinase 1/cyclin B1, sequence (P14635 whole entry, further chain): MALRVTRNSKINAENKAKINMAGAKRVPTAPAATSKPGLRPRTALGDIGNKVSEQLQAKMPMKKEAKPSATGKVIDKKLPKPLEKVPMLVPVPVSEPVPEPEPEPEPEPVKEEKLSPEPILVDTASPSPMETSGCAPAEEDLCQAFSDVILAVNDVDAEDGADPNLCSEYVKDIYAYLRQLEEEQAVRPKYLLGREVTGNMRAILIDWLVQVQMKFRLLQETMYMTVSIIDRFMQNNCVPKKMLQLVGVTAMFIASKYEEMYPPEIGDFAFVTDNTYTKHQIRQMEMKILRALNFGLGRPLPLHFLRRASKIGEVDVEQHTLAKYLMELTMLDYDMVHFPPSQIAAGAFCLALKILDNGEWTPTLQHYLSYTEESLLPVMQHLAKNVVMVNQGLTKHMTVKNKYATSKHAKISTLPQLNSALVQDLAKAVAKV

SMILES: Cc1c2c(nc3sc4c(N)ncnc4c13)CCCC2
Papp [1]: > 20 ×10⁻⁶ cm/s
Ki [2]: 2 nM
IC50 [3]: 20 nM
solubility [4]: < 30 µg/mL

SMILES: Cc1nc2sc3c(N)ncnc3c2c2c1CCC2
Papp [1]: > 20 ×10⁻⁶ cm/s
Ki [2]: 3 nM
IC50 [3]: 30 nM
solubility [4]: < 30 µg/mL

SMILES: Nc1ncnc2c1sc1ncc(-c3ccccc3)cc12
Papp [1]: > 20 ×10⁻⁶ cm/s
Ki [2]: 900 nM
IC50 [3]: 9000 nM
solubility [4]: < 30 µg/mL

SMILES: CCOC(=O)c1cc2c(nc1C)sc1c(N)ncnc12
Papp [1]: > 20 ×10⁻⁶ cm/s
Ki [2]: 1000 nM
IC50 [3]: 10000 nM
solubility [4]: < 30 µg/mL

SMILES: Cc1cc(C)c2c(n1)sc1c(N)ncnc12
Papp [1]: > 20 ×10⁻⁶ cm/s
solubility [4]: < 30 µg/mL

SMILES: Nc1ncnc2c1sc1nc(C3CC3)cc(C(F)(F)F)c12
Papp [1]: > 20 ×10⁻⁶ cm/s
Ki [2]: 400 nM
IC50 [3]: 4000 nM
solubility [4]: < 30 µg/mL

SMILES: Cc1cc(C)c2c(n1)sc1c(Nc3ccccc3)ncnc12
Papp [1]: > 20 ×10⁻⁶ cm/s
Ki [2]: > 3000 nM
IC50 [3]: > 30000 nM
solubility [4]: < 30 µg/mL

SMILES: C=CCc1c(C)nc2sc3c(N)ncnc3c2c1C
Ki [5]: > 5000 nM
Ki [6]: 1100 nM
Ki [7]: > 5000 nM
Ki [8]: > 5000 nM
Ki [9]: > 5000 nM
IC50 [10]: 8300 nM
Ki [11]: > 5000 nM
Papp [1]: > 20 ×10⁻⁶ cm/s
Ki [2]: 2 nM
IC50 [12]: 6600 nM
Ki [13]: > 5000 nM
Ki [14]: > 5000 nM
IC50 [3]: 20 nM
IC50 [15]: 9600 nM
Ki [16]: > 5000 nM
Activity [17]: Active
Ki [18]: > 5000 nM
solubility [4]: < 30 µg/mL
Ki [19]: > 5000 nM

Next, values leading:

Papp [1]: > 20 ×10⁻⁶ cm/s
Ki [2]: 0.5 nM
IC50 [3]: 5 nM
solubility [4]: < 30 µg/mL
SMILES: Cc1nc2sc3c(N)ncnc3c2c2c1CCCC2

Papp [1]: > 20 ×10⁻⁶ cm/s
Ki [2]: > 3000 nM
IC50 [3]: > 30000 nM
solubility [4]: < 30 µg/mL
SMILES: Cc1cc(C)c2c(n1)sc1c(N(C)C)ncnc12

Papp [1]: > 20 ×10⁻⁶ cm/s
Ki [2]: 1200 nM
IC50 [3]: 12000 nM
solubility [4]: < 30 µg/mL
SMILES: Nc1ncnc2c1sc1ncccc12

Papp [1]: > 20 ×10⁻⁶ cm/s
Ki [2]: 1 nM
IC50 [3]: 10 nM
solubility [4]: < 30 µg/mL
SMILES: CCc1c(C)nc2sc3c(N)ncnc3c2c1C

Papp [1]: > 20 ×10⁻⁶ cm/s
Ki [2]: 4 nM
IC50 [3]: 40 nM
solubility [4]: < 30 µg/mL
SMILES: Cc1nc2sc3c(N)ncnc3c2c(C)c1C

Papp [1]: > 20 ×10⁻⁶ cm/s
Ki [2]: 200 nM
IC50 [3]: 2000 nM
solubility [4]: < 30 µg/mL
SMILES: Cc1nc2sc3c(N)ncnc3c2c(C)c1Cc1ccccc1

Papp [1]: > 20 ×10⁻⁶ cm/s
Ki [2]: 5 nM
IC50 [3]: 50 nM
solubility [4]: < 30 µg/mL
SMILES: Cc1c2c(nc3sc4c(N)ncnc4c13)CCC2

Papp [1]: > 20 ×10⁻⁶ cm/s
Ki [2]: > 3000 nM
IC50 [3]: > 30000 nM
solubility [4]: < 30 µg/mL
SMILES: CNc1ncnc2c1sc1nc(C)cc(C)c12
